≈ marks a conversion by molar mass, not a printed value.
target: T1, Hematopoietic prostaglandin D synthase (Homo sapiens, UniProt O60760); test: Inhibition fluorescein-conjugated ligand binding to human HPGDS expressed in Escherichia coli by fluorescence polarization assay
Method in brief: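 Recombinant E. coli-expressed hH-PGDS. Displacement of a fluorescein-conjugated potent hH-PGDS inhibitor by compound was followed in dose-response by fluorescence polarization, excitation 470 nm and emission 530 nm. The assay was adapted from a commercial kit.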

T1 sequence (O60760 whole entry): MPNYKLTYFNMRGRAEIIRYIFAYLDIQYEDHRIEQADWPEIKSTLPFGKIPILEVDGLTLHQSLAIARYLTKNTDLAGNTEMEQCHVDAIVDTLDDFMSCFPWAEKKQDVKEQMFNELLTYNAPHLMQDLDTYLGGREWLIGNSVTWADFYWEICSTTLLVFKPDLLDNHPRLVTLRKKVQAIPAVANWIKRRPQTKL

IC50	SMILES
820 nM	CN(C)CCCC(=O)Nc1cncc(-c2cccc3[nH]ccc23)c1
210 nM	COc1cccc(-c2ccc(C(=O)NC3CCN(CC(F)(F)F)CC3)cn2)c1
2900 nM	COCCCNC(=O)c1nc(-c2cccc3[nH]ccc23)no1
460 nM	CN(C)CCC(=O)Nc1cncc(-c2cccc3[nH]ccc23)c1

target: T1, Hematopoietic prostaglandin D synthase; test: Binding affinity to human HPGDS expressed in Escherichia coli using 1-phenylpyrazole-4-carboxylic acid/6-(3-fluorophenyl)pyridine-3-carboxamide as reporter probe by ligand-observed 1D NMR T1rho binding assay
Method in brief: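 Ligand-observed NMR displacement of reporter molecules from recombinant E. coli-expressed wild-type hH-PGDS. Active-site binding of the reporters was confirmed by competition with a known inhibitor. Kd was calculated from the extent of reporter displacement at two compound concentrations, using the experimentally determined reporter and compound concentrations in an exact mathematical expression. Values are means of at least two independent experiments.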

SMILES	Kd
O=C(NC1CCN(CC(F)(F)F)CC1)c1ccc(N2CCCC2)nc1	200 nM
O=C(NC1CCN(CC(F)(F)F)CC1)c1ccc(-c2ccc(=O)[nH]c2)nc1	10000 nM
O=C(NC1CCN(CC(F)(F)F)CC1)c1ccc(-c2cccc(=O)[nH]2)nc1	400 nM
O=C(NC1CCN(CC(F)(F)F)CC1)c1ccc(N2CCCCC2)nc1	< 100 nM
O=C(CCc1cccnc1)Nc1cncc(-c2cccc3[nH]ccc23)c1	50 nM
O=C(NC1CCN(CC(F)(F)F)CC1)c1ccc(N2CCOCC2)nc1	400 nM
O=C(NC1CCN(CC(F)(F)F)CC1)c1ccc(N2CCNCC2)nc1	13000 nM
O=C(NC1CCN(CC(F)(F)F)CC1)c1ccc(-c2cc[nH]c(=O)c2)nc1	200 nM
CCC(=O)Nc1cncc(-c2cccc3[nH]ccc23)c1	60 nM
O=C1CC[C@@H](C(=O)Nc2cncc(-c3cccc4[nH]ccc34)c2)N1	300 nM
O=C(Cn1cnnn1)Nc1cncc(-c2cccc3[nH]ccc23)c1	200 nM
COc1cc(-c2ccc(C(=O)NC3CCN(CC(F)(F)F)CC3)cn2)ccn1	2000 nM
CN(C)CCCC(=O)Nc1cncc(-c2cccc3[nH]ccc23)c1	570 nM
COc1cccc(-c2ccc(C(=O)NC3CCN(CC(F)(F)F)CC3)cn2)c1	44 nM
COCCCNC(=O)c1nc(-c2cccc3[nH]ccc23)no1	650 nM
O=C(NC1CCN(CC(F)(F)F)CC1)c1ccc(Oc2ccccc2)nc1	60 nM

Continued, values first:

Kd	SMILES
9.5 nM	O=C(NC1CCN(CC(F)(F)F)CC1)c1ccc(-c2cccc(F)c2)nc1
1000 nM	O=C1CN(c2ccc(C(=O)NC3CCN(CC(F)(F)F)CC3)cn2)CCN1
23 nM	CC(C)(O)c1nc(-c2ccc(CNC(=O)c3cnc(-c4ccccn4)nc3)cc2)no1
14000 nM	CN(C)c1ccc(C(=O)NC2CCN(CC(F)(F)F)CC2)cn1
1000 nM	O=C(CCN1CCCCC1)Nc1cncc(-c2cccc3[nH]ccc23)c1
51 nM	c1ccc(-c2ncc(-c3cc[nH]n3)s2)cc1
< 20000 nM	Cn1cncc1CC(=O)Nc1cncc(-c2cccc3[nH]ccc23)c1
340 nM	CN(C)CCC(=O)Nc1cncc(-c2cccc3[nH]ccc23)c1

target: T1, Hematopoietic prostaglandin D synthase; test: Binding affinity to human HPGDS expressed in Escherichia coli by isothermal titration calorimetry
Method in brief: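 Recombinant wild-type hH-PGDS, expressed in E. coli and purified by cation exchange and gel filtration. Ligand, typically 500 µM at experimentally determined concentration, titrated in 2 µL aliquots into 30–40 µM protein. Reverse titrations (protein into ligand) used where ligand solubility was low. Values are means of at least two independent experiments.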

SMILES	Kd
NC(=O)c1ccc(-c2cccc(F)c2)nc1	800 nM
O=C(O)c1cnn(-c2ccccc2)c1	140000 nM
COc1cccc(-c2ccc(C(=O)NC3CCN(CC(F)(F)F)CC3)cn2)c1	12 nM

Now from value to compound:

Kd	SMILES
20 nM	O=C(NC1CCN(CC(F)(F)F)CC1)c1ccc(-c2cccc(F)c2)nc1
35 nM	CC(C)(O)c1nc(-c2ccc(CNC(=O)c3cnc(-c4ccccn4)nc3)cc2)no1
300 nM	c1ccc(-c2ncc(-c3cc[nH]n3)s2)cc1
210 nM	CN(C)CCC(=O)Nc1cncc(-c2cccc3[nH]ccc23)c1

target: T1, Hematopoietic prostaglandin D synthase; test: Inhibition HPGDS in human MEG01 cells assessed as reduction in PGD2 production incubated for 30 mins followed by stimulation with 5 uM ionomycin for 30 mins by enzyme immunoassay method; assay type: cell-based, MEG-01
Method in brief: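 MEG-01 cells were differentiated with 0.1 µM PMA for 16 h, then plated. Inhibitor was added in concentration response, 10 µM–0.15 nM, for 30 min at 37 °C, followed by 5 µM ionomycin for 30 min at 37 °C. Secreted PGD2 in the medium was quantified by PGD2-MOX EIA.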

EC50	SMILES
35 nM	O=C(NC1CCN(CC(F)(F)F)CC1)c1ccc(-c2cccc(F)c2)nc1
74 nM	CC(C)(O)c1nc(-c2ccc(CNC(=O)c3cnc(-c4ccccn4)nc3)cc2)no1
110 nM	c1ccc(-c2ncc(-c3cc[nH]n3)s2)cc1
130 nM	COc1cccc(-c2ccc(C(=O)NC3CCN(CC(F)(F)F)CC3)cn2)c1
350 nM	CN(C)CCC(=O)Nc1cncc(-c2cccc3[nH]ccc23)c1

tested on: not listed separately; test: Solubility of the compound; assay type: physicochemical

SMILES	solubility
CN(C)CCCC(=O)Nc1cncc(-c2cccc3[nH]ccc23)c1	84 µM (≈ 27.1 µg/mL)
COc1cccc(-c2ccc(C(=O)NC3CCN(CC(F)(F)F)CC3)cn2)c1	4.2 µM (≈ 1.65 µg/mL)
COCCCNC(=O)c1nc(-c2cccc3[nH]ccc23)no1	77 µM (≈ 23.1 µg/mL)

More lines, now with the values ahead:

solubility	SMILES
2.6 µM (≈ 0.992 µg/mL)	O=C(NC1CCN(CC(F)(F)F)CC1)c1ccc(-c2cccc(F)c2)nc1
1.4 µM (≈ 0.318 µg/mL)	c1ccc(-c2ncc(-c3cc[nH]n3)s2)cc1
95 µM (≈ 29.3 µg/mL)	CN(C)CCC(=O)Nc1cncc(-c2cccc3[nH]ccc23)c1

target: T1, Hematopoietic prostaglandin D synthase; test: Inhibition human HPGDS expressed in Escherichia coli assessed as reduction in GST enzymatic activity using MCBL and glutathione incubated for 30 mins by fluorescence based assay
Method in brief: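 Compound was preincubated 30 min with enzyme at 1.5 µg/ml in 50 mM Tris, 2 mM MgCl2, 0.1% CHAPS. MCBL (0.4 mM, added solution) and glutathione were then added, and fluorescence (ex 360/em 460) was read at once and again after 30 min. Readings were normalised to DMSO wells (0%) and a control inhibitor (100%). Values are means of at least two independent experiments.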

SMILES	IC50
O=C(NC1CCN(CC(F)(F)F)CC1)c1ccc(N2CCCC2)nc1	230 nM
O=C(NC1CCN(CC(F)(F)F)CC1)c1ccc(-c2cccc(=O)[nH]2)nc1	71 nM
O=C(NC1CCN(CC(F)(F)F)CC1)c1ccc(N2CCCCC2)nc1	48 nM
O=C(CCc1cccnc1)Nc1cncc(-c2cccc3[nH]ccc23)c1	26 nM
O=C(NC1CCN(CC(F)(F)F)CC1)c1ccc(N2CCOCC2)nc1	320 nM
O=C(NC1CCN(CC(F)(F)F)CC1)c1ccc(-c2cc[nH]c(=O)c2)nc1	70 nM
CCC(=O)Nc1cncc(-c2cccc3[nH]ccc23)c1	32 nM
O=C1CC[C@@H](C(=O)Nc2cncc(-c3cccc4[nH]ccc34)c2)N1	35 nM
O=C(Cn1cnnn1)Nc1cncc(-c2cccc3[nH]ccc23)c1	43 nM
CN(C)CCCC(=O)Nc1cncc(-c2cccc3[nH]ccc23)c1	180 nM
COc1cccc(-c2ccc(C(=O)NC3CCN(CC(F)(F)F)CC3)cn2)c1	60 nM
COCCCNC(=O)c1nc(-c2cccc3[nH]ccc23)no1	170 nM
O=C(NC1CCN(CC(F)(F)F)CC1)c1ccc(Oc2ccccc2)nc1	31 nM

Further lines, results first:

IC50	SMILES
200 nM	O=C(NC1CCN(CC(F)(F)F)CC1)c1ccc(-c2cccc(F)c2)nc1
590 nM	O=C1CN(c2ccc(C(=O)NC3CCN(CC(F)(F)F)CC3)cn2)CCN1
70 nM	CC(C)(O)c1nc(-c2ccc(CNC(=O)c3cnc(-c4ccccn4)nc3)cc2)no1
130 nM	O=C(CCN1CCCCC1)Nc1cncc(-c2cccc3[nH]ccc23)c1
23 nM	c1ccc(-c2ncc(-c3cc[nH]n3)s2)cc1
1200 nM	Cn1cncc1CC(=O)Nc1cncc(-c2cccc3[nH]ccc23)c1
300 nM	CN(C)CCC(=O)Nc1cncc(-c2cccc3[nH]ccc23)c1

From ChEMBL document CHEMBL3425475, “Identification of indole inhibitors of human hematopoietic prostaglandin D2 synthase (hH-PGDS)” (Bioorg Med Chem Lett, 2015)
